Results from ChEMBL document CHEMBL1121786, “Studies on position 1 of angiotensin II: effects on affinity and duration of action from alkyl amide substitution” (J Med Chem, 1981).

Key:
Oryctolagus cuniculus [1] = organism: Oryctolagus cuniculus; assay: In vitro intrinsic activity was determined against rabbit aorta and expressed as negative logarithm of half maximal dose
Procedure, shortened: (§1)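 Isolated aortic tissue in a bath aerated with 95% O2/5% CO2 under 2.0 g initial tension, readjusted during a 60–90 min equilibration with bath fluid changed every 10–15 min. Concentrations are final bath concentrations. Peptides are kept as 1 mg/mL stocks in distilled water at -20 °C for up to 14 days and diluted in 0.9% saline just before use.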

Oryctolagus cuniculus [2] = organism: Oryctolagus cuniculus; assay: In vitro intrinsic activity was determined against rabbit aorta and expressed as factor F at t1/2; type: functional
Rattus norvegicus [3] = assay: In vivo intrinsic activity against rat aorta and value was reported as factor between the hypertensin and the compound; type: functional
Procedure, shortened: (§2)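 Male Wistar rats (~250 g) are anesthetized with urethane 1.4 g/kg sc, with jugular vein and carotid artery cannulated. Peptides are diluted in 0.9% saline from 1 mg/mL aqueous stocks and injected intravenously. Arterial blood pressure is recorded through the carotid cannula with a pressure transducer.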

Oryctolagus cuniculus [4] = organism: Oryctolagus cuniculus; assay: In vitro intrinsic activity was determined against rabbit aorta and expressed as factor F at t3/4; type: functional
Rattus norvegicus [5] = assay: In vivo intrinsic activity was determined against rat aorta and percent increase in blood pressure was reported; type: functional; procedure, shortened: as §2
Oryctolagus cuniculus [6] = organism: Oryctolagus cuniculus; assay: In vitro intrinsic activity was determined against rabbit aorta and expressed as alpha E; type: functional; procedure, shortened: as §1
Oryctolagus cuniculus [7] = organism: Oryctolagus cuniculus; assay: In vitro intrinsic activity against rabbit aorta and value was reported as factor between the hypertensin and the compound; type: functional; procedure, shortened: as §1
Oryctolagus cuniculus [8] = organism: Oryctolagus cuniculus; assay: In vitro intrinsic activity was determined against rabbit aorta and percent increase in blood pressure was reported; type: functional
Oryctolagus cuniculus [9] = organism: Oryctolagus cuniculus; assay: In vitro intrinsic activity was determined against rabbit aorta and time taken to ralax maximally contracted tissue to 50% was reported; type: functional
Procedure, shortened: (§3)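 Aortic strips are held in an aerated (95% O2/5% CO2) bath under 2.0 g tension after a 60–90 min equilibration. At maximal agonist contraction, unbound peptide is removed by several washes and the time for tension to fall back toward the pre-contraction level is recorded. Peptides are diluted in 0.9% saline from 1 mg/mL aqueous stocks immediately before use.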

Oryctolagus cuniculus [10] = organism: Oryctolagus cuniculus; assay: In vitro intrinsic activity was determined against rabbit aorta and time taken to ralax maximally contracted tissue to 25% was reported; type: functional; set-up: unit not given beside the values; procedure, shortened: as §3

Molecule | pD2 (Oryctolagus cuniculus [1]) | F1/2 (Oryctolagus cuniculus [2]) | Activity Factor (Rattus norvegicus [3]) | F3/4 (Oryctolagus cuniculus [4]) | Increase in blood pressure (Rattus norvegicus [5]) [%] | Alpha E (Oryctolagus cuniculus [6]) | Activity (Oryctolagus cuniculus [7]) | Increase in blood pressure (Oryctolagus cuniculus [8]) [%] | T1/2 (Oryctolagus cuniculus [9]) | T3/4 (Oryctolagus cuniculus [10])
CC[C@H](C)[C@H](NC(=O)[C@H](Cc1ccc(O)cc1)NC(=O)[C@@H](NC(=O)[C@H](CCCN=C(N)N)NC(=O)[C@@H](N)CC(=O)N(C)C)C(C)C)C(=O)N[C@@H](Cc1c[nH]cn1)C(=O)N1CCC[C@H]1C(=O)N[C@@H](Cc1ccccc1)C(=O)O [listing 1 of 2 here] | 7.39 | – | – | – | – | – | – | – | – | –
H-NRVYIHPF-OH | 7.73 | 1 | 1 | 1 | 100 | 1 | 1 | 100 | 5 | 8.7
CC[C@H](C)[C@H](NC(=O)[C@H](Cc1ccc(O)cc1)NC(=O)[C@@H](NC(=O)[C@H](CCCN=C(N)N)NC(=O)[C@@H](N)CC(=O)N(C)C)C(C)C)C(=O)N[C@@H](Cc1c[nH]cn1)C(=O)N1CCC[C@H]1C(=O)N[C@@H](Cc1ccccc1)C(=O)O [listing 2 of 2 here] | – | 1.3 | 3.3 | 2.3 | 30 | 1 | 2.2 | 46 | – | 20
CC[C@H](C)[C@H](NC(=O)[C@H](Cc1ccc(O)cc1)NC(=O)[C@@H](NC(=O)[C@H](CCCN=C(N)N)NC(=O)[C@@H](N)CC(=O)N(C)C)C(C)C)C(=O)N[C@@H](Cc1c[nH]cn1)C(=O)N1CCC[C@@H]1C(=O)N[C@@H](Cc1ccccc1)C(=O)O | – | – | – | – | – | – | – | – | 6.7 | –
CCCN(CCC)C(=O)C[C@H](N)C(=O)N[C@@H](CCCN=C(N)N)C(=O)N[C@H](C(=O)N[C@@H](Cc1ccc(O)cc1)C(=O)N[C@H](C(=O)N[C@@H](Cc1c[nH]cn1)C(=O)N1CCC[C@@H]1C(=O)N[C@@H](Cc1ccccc1)C(=O)O)[C@@H](C)CC)C(C)C | – | – | – | – | – | – | – | – | 18.7 | –
CCCN(CCC)C(=O)C[C@H](N)C(=O)N[C@@H](CCCN=C(N)N)C(=O)N[C@H](C(=O)N[C@@H](Cc1ccc(O)cc1)C(=O)N[C@H](C(=O)N[C@@H](Cc1c[nH]cn1)C(=O)N1CCC[C@H]1C(=O)N[C@@H](Cc1ccccc1)C(=O)O)[C@@H](C)CC)C(C)C [listing 1 of 2 here] | – | 3.7 | 11.1 | 5.1 | 9 | 1 | 6.3 | 16 | – | 44
CCCN(CCC)C(=O)C[C@H](N)C(=O)N[C@@H](CCCN=C(N)N)C(=O)N[C@H](C(=O)N[C@@H](Cc1ccc(O)cc1)C(=O)N[C@H](C(=O)N[C@@H](Cc1c[nH]cn1)C(=O)N1CCC[C@H]1C(=O)N[C@@H](Cc1ccccc1)C(=O)O)[C@@H](C)CC)C(C)C [listing 2 of 2 here] | 6.93 | – | – | – | – | – | – | – | – | –
CC[C@H](C)[C@H](NC(=O)[C@H](Cc1ccc(O)cc1)NC(=O)[C@@H](NC(=O)[C@H](CCCN=C(N)N)NC(=O)[C@@H](N)CC(=O)N(C(C)C)C(C)C)C(C)C)C(=O)N[C@@H](Cc1c[nH]cn1)C(=O)N1CCC[C@H]1C(=O)N[C@@H](Cc1ccccc1)C(=O)O [listing 1 of 2 here] | – | 2.9 | 14.3 | 4.2 | 7 | 1 | 11 | 9 | – | 36.7
CC[C@H](C)[C@H](NC(=O)[C@H](Cc1ccc(O)cc1)NC(=O)[C@@H](NC(=O)[C@H](CCCN=C(N)N)NC(=O)[C@@H](N)CC(=O)N(C(C)C)C(C)C)C(C)C)C(=O)N[C@@H](Cc1c[nH]cn1)C(=O)N1CCC[C@@H]1C(=O)N[C@@H](Cc1ccccc1)C(=O)O | – | – | – | – | – | – | – | – | 14.3 | –
CC[C@H](C)[C@H](NC(=O)[C@H](Cc1ccc(O)cc1)NC(=O)[C@@H](NC(=O)[C@H](CCCN=C(N)N)NC(=O)[C@@H](N)CC(=O)N(C(C)C)C(C)C)C(C)C)C(=O)N[C@@H](Cc1c[nH]cn1)C(=O)N1CCC[C@H]1C(=O)N[C@@H](Cc1ccccc1)C(=O)O [listing 2 of 2 here] | 6.69 | – | – | – | – | – | – | – | – | –
